Key:
[1] = test system: S. sanguinis harboring toxicity reporter; assay: Competence-coupled toxicity reporter growth assay; type: cell-based; details: 5-FOA final 1 mg/mL in THY; OD600 at 12 h; WT S. sanguinis + RT; n = 3
comCDE locus = assay: Luciferase reporter assay of comCDE locus activation; type: cell-based, S. sanguinis VMC66; details: PcomCDEluc reporter; for activity relative to each other / activity class of CSP derivatives: luminescence, 20 min, 37 °C
Summary of the method: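 Overnight VMC66 PcomCDEluc reporter culture diluted 1:10 and held 30 min at 37 °C, 5% CO2. 198 μL per well received 2 μL DMSO or serially diluted synthetic peptide. After 20 min at 37 °C, 5% CO2, luminescence was read on a plate reader. EC50 values were fitted from three independent experiments.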

S. sanguinis = assay: CSP-induced DNA transformation efficiency; type: cell-based; details: C+Y media
Summary of the method: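 Cultures grown in THY or C+Y (a chemically defined medium with 2.2 g/L yeast extract) at 37 °C, 5% CO2. Diluted culture (500 μL) mixed with 113 nM CSP and 10 ng target DNA (linear knockout cassette or blank plasmid). Incubated a further 90 min, then plated on THY with selective antibiotic. Colonies counted after two days. Mean of three independent replicates with standard deviation.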

Row | Compound | activity relative to each other / activity class of CSP derivatives (comCDE locus) | other results
1 | O=C(O)c1[nH]c(=O)[nH]c(=O)c1F [5’-FOA, 5-Fluoroorotic acid] | – | competence-coupled growth defect with toxicity reporter, WT [1]: could induce significant growth defect in WT S. sanguinis background
2 | H-DLRGVPNPWGWIFG-OH | – | potency of CSP analog lacking the C-terminal AA (comCDE locus; Figure S1): significantly less-potent
3 | H-DLRGVPNPWGWIFGR-OH [15mer] | similarly active | transformation efficiency, C+Y vs THY (S. sanguinis): drop in transformation efficiency
4 | H-FWDLRGVPNPWGWIFGR-OH [17mer] | inactive | –
5 | H-TFWDLRGVPNPWGWIFGR-OH [18mer] | inactive | –
6 | H-WDLRGVPNPWGWIFGR-OH [16mer] | similarly active | –

From paper PMC10922391 (Cell chemical biology, 2023)
